Calls of active or inactive are those of the source. The rule behind the calls is not given here.
How the values were obtained:
[1] = system: Heterodera zeae; assay: Nematicidal activity against Heterodera zeae infective stage larvae assessed as nematode mortality at 0.5% under light conditions measured 72 hr post dose by stereoscopic microscopy; format: functional
Outline: (§1)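 Freshly hatched H. zeae second-stage juveniles, 100 per Petri plate, three replicates. Samples in MeOH, DMSO or water were tested in glass cavity blocks; petroleum ether samples were dried onto the block and larvae transferred on agar pieces. Percentages are dilutions of 30 mg/mL stocks (extracts/fractions) or 1 mg/mL stocks (pure compounds). Incubated at 28 ± 2 °C in light or dark box; mortality averaged over three replicates.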

[2] = system: Heterodera zeae; assay: Nematicidal activity against Heterodera zeae infective stage larvae assessed as nematode mortality at 0.5% under light conditions measured 48 hr post dose by stereoscopic microscopy; format: functional; outline: as §1
[3] = system: Heterodera zeae; assay: Nematicidal activity against Heterodera zeae infective stage larvae assessed as nematode mortality at 1% under dark conditions measured 24 hr post dose by stereoscopic microscopy; format: functional; outline: as §1
[4] = system: Heterodera zeae; assay: Nematicidal activity against Heterodera zeae infective stage larvae assessed as nematode mortality at 0.125% under light conditions measured 48 hr post dose by stereoscopic microscopy; format: functional; outline: as §1
[5] = system: Heterodera zeae; assay: Nematicidal activity against Heterodera zeae infective stage larvae assessed as nematode mortality at 0.25% under light conditions measured 48 hr post dose by stereoscopic microscopy; format: functional; outline: as §1
[6] = system: Heterodera zeae; assay: Nematicidal activity against Heterodera zeae infective stage larvae assessed as nematode mortality at 0.125% under light conditions measured 24 hr post dose by stereoscopic microscopy; format: functional; outline: as §1
[7] = system: Heterodera zeae; assay: Nematicidal activity against Heterodera zeae infective stage larvae assessed as nematode mortality at 0.25% under light conditions measured 24 hr post dose by stereoscopic microscopy; format: functional; outline: as §1
[8] = system: Heterodera zeae; assay: Nematicidal activity against Heterodera zeae infective stage larvae assessed as nematode mortality at 0.5% under light conditions measured 24 hr post dose by stereoscopic microscopy; format: functional; outline: as §1
[9] = system: Heterodera zeae; assay: Nematicidal activity against Heterodera zeae infective stage larvae assessed as nematode mortality at 1% under light conditions measured 24 hr post dose by stereoscopic microscopy; format: functional; outline: as §1
[10] = system: Heterodera zeae; assay: Nematicidal activity against Heterodera zeae infective stage larvae assessed as nematode mortality at 0.125% under dark conditions measured 5 to 60 min post dose by stereoscopic microscopy; format: functional, organism-based
Outline: (§2)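 H. zeae freshly hatched second-stage juveniles, 100 per plate, three replicates, at 28 ± 2 °C under light or in a dark box. Dilutions are % of a stock: 30 mg/mL for extracts/fractions, 1 mg/mL for pure compounds. Methanol-, DMSO- or water-soluble samples were tested in glass cavity blocks. Petroleum ether-soluble samples were air-dried in the block and covered with agar pieces bearing cultured larvae. Mortality was followed over 5–60 min; each value is the mean of three experiments.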

[11] = system: Heterodera zeae; assay: Nematicidal activity against Heterodera zeae infective stage larvae assessed as nematode mortality at 0.25% under dark conditions measured 5 to 60 min post dose by stereoscopic microscopy; format: functional, organism-based; outline: as §2
[12] = system: Heterodera zeae; assay: Nematicidal activity against Heterodera zeae infective stage larvae assessed as nematode mortality at 0.5% under dark conditions measured 5 to 60 min post dose by stereoscopic microscopy; format: functional, organism-based; outline: as §2
[13] = system: Heterodera zeae; assay: Nematicidal activity against Heterodera zeae infective stage larvae assessed as nematode mortality at 1% under dark conditions measured 5 to 60 min post dose by stereoscopic microscopy; format: functional, organism-based; outline: as §2
[14] = system: Heterodera zeae; assay: Nematicidal activity against Heterodera zeae infective stage larvae assessed as nematode mortality at 2% under dark conditions measured 5 to 60 min post dose by stereoscopic microscopy; format: functional, organism-based; outline: as §2
[15] = system: Heterodera zeae; assay: Nematicidal activity against Heterodera zeae infective stage larvae assessed as nematode mortality at 5% under dark conditions measured 5 to 60 min post dose by stereoscopic microscopy; format: functional, organism-based; outline: as §2
[16] = system: Heterodera zeae; assay: Nematicidal activity against Heterodera zeae infective stage larvae assessed as nematode mortality at 0.125% under light conditions measured 5 to 60 min post dose by stereoscopic microscopy; format: functional, organism-based; outline: as §2
[17] = system: Heterodera zeae; assay: Nematicidal activity against Heterodera zeae infective stage larvae assessed as nematode mortality at 0.25% under light conditions measured 5 to 60 min post dose by stereoscopic microscopy; format: functional, organism-based; outline: as §2
[18] = system: Heterodera zeae; assay: Nematicidal activity against Heterodera zeae infective stage larvae assessed as nematode mortality at 0.5% under light conditions measured 5 to 60 min post dose by stereoscopic microscopy; format: functional, organism-based; outline: as §2
[19] = system: Heterodera zeae; assay: Nematicidal activity against Heterodera zeae infective stage larvae assessed as nematode mortality at 1% under light conditions measured 5 to 60 min post dose by stereoscopic microscopy; format: functional, organism-based; outline: as §2
[20] = system: Heterodera zeae; assay: Nematicidal activity against Heterodera zeae infective stage larvae assessed as nematode mortality at 2% under light conditions measured 5 to 60 min post dose by stereoscopic microscopy; format: functional, organism-based; outline: as §2
[21] = system: Heterodera zeae; assay: Nematicidal activity against Heterodera zeae infective stage larvae assessed as nematode mortality at 5% under light conditions measured 5 to 60 min post dose by stereoscopic microscopy; format: functional, organism-based; outline: as §2
[22] = system: Heterodera zeae; assay: Nematicidal activity against Heterodera zeae infective stage larvae assessed as nematode mortality at 0.125% under dark conditions measured 48 hr post dose by stereoscopic microscopy; format: functional; outline: as §1
[23] = system: Heterodera zeae; assay: Nematicidal activity against Heterodera zeae infective stage larvae assessed as nematode mortality at 0.25% under dark conditions measured 48 hr post dose by stereoscopic microscopy; format: functional; outline: as §1
[24] = system: Heterodera zeae; assay: Nematicidal activity against Heterodera zeae infective stage larvae assessed as nematode mortality at 0.125% under dark conditions measured 24 hr post dose by stereoscopic microscopy; format: functional; outline: as §1
[25] = system: Heterodera zeae; assay: Nematicidal activity against Heterodera zeae infective stage larvae assessed as nematode mortality at 0.25% under dark conditions measured 24 hr post dose by stereoscopic microscopy; format: functional; outline: as §1
[26] = system: Heterodera zeae; assay: Nematicidal activity against Heterodera zeae infective stage larvae assessed as nematode mortality at 0.5% under dark conditions measured 24 hr post dose by stereoscopic microscopy; format: functional; outline: as §1
[27] = system: Heterodera zeae; assay: Nematicidal activity against Heterodera zeae infective stage larvae assessed as nematode mortality at 1% under dark conditions measured 72 hr post dose by stereoscopic microscopy; format: functional; outline: as §1
[28] = system: Heterodera zeae; assay: Nematicidal activity against Heterodera zeae infective stage larvae assessed as nematode mortality at 1% under dark conditions measured 48 hr post dose by stereoscopic microscopy; format: functional; outline: as §1
[29] = system: Heterodera zeae; assay: Nematicidal activity against Heterodera zeae infective stage larvae assessed as nematode mortality at 1% under light conditions measured 72 hr post dose by stereoscopic microscopy; format: functional; outline: as §1
[30] = system: Heterodera zeae; assay: Nematicidal activity against Heterodera zeae infective stage larvae assessed as nematode mortality at 1% under light conditions measured 48 hr post dose by stereoscopic microscopy; format: functional; outline: as §1
[31] = system: Heterodera zeae; assay: Nematicidal activity against Heterodera zeae infective stage larvae assessed as nematode mortality at 0.125% under dark conditions measured 72 hr post dose by stereoscopic microscopy; format: functional; outline: as §1
[32] = system: Heterodera zeae; assay: Nematicidal activity against Heterodera zeae infective stage larvae assessed as nematode mortality at 0.25% under dark conditions measured 72 hr post dose by stereoscopic microscopy; format: functional; outline: as §1
[33] = system: Heterodera zeae; assay: Nematicidal activity against Heterodera zeae infective stage larvae assessed as nematode mortality at 0.5% under dark conditions measured 72 hr post dose by stereoscopic microscopy; format: functional; outline: as §1
[34] = system: Heterodera zeae; assay: Nematicidal activity against Heterodera zeae infective stage larvae assessed as nematode mortality at 0.5% under dark conditions measured 48 hr post dose by stereoscopic microscopy; format: functional; outline: as §1
[35] = system: Heterodera zeae; assay: Nematicidal activity against Heterodera zeae infective stage larvae assessed as nematode mortality at 0.125% under light conditions measured 72 hr post dose by stereoscopic microscopy; format: functional; outline: as §1
[36] = system: Heterodera zeae; assay: Nematicidal activity against Heterodera zeae infective stage larvae assessed as nematode mortality at 0.25% under light conditions measured 72 hr post dose by stereoscopic microscopy; format: functional; outline: as §1

Compound: CCCCCCCCCCCCCC(=O)O [MYRISTIC ACID]
- mortality [1]: 50%
- mortality [2]: 30%
- mortality [3]: 50%
- mortality [4]: 20%
- mortality [5]: 20%
- mortality [6]: 20%
- mortality [7]: 20%
- mortality [8]: 30%
- mortality [9]: 40%
- Activity [10]: inactive
- Activity [11]: inactive
- Activity [12]: inactive
- Activity [13]: inactive
- Activity [14]: inactive
- Activity [15]: inactive
- Activity [16]: inactive
- Activity [17]: inactive
- Activity [18]: inactive
- Activity [19]: inactive
- Activity [20]: inactive
- Activity [21]: inactive
- mortality [22]: 20%
- mortality [23]: 30%
- mortality [24]: 20%
- mortality [25]: 30%
- mortality [26]: 50%
- mortality [27]: 90%
- mortality [28]: 60%
- mortality [29]: 80%
- mortality [30]: 50%
- mortality [31]: 50%
- mortality [32]: 80%
- mortality [33]: 80%
- mortality [34]: 50%
- mortality [35]: 40%
- mortality [36]: 50%

Compound: CCCCCCCC/C=C\CCCCCCCC(=O)OC [METHYL OLEATE]
- mortality [2]: 100%
- mortality [3]: 50%
- mortality [4]: 50%
- mortality [5]: 50%
- mortality [6]: 10%
- mortality [7]: 10%
- mortality [8]: 50%
- mortality [9]: 50%
- Activity [10]: inactive
- Activity [11]: inactive
- Activity [12]: inactive
- Activity [13]: inactive
- Activity [14]: inactive
- Activity [15]: inactive
- Activity [16]: inactive
- Activity [17]: inactive
- Activity [18]: inactive
- Activity [19]: inactive
- Activity [20]: inactive
- Activity [21]: inactive
- mortality [22]: 10%
- mortality [23]: 10%
- mortality [24]: 10%
- mortality [25]: 10%
- mortality [26]: 40%
- mortality [28]: 100%
- mortality [30]: 100%
- mortality [31]: 10%
- mortality [32]: 10%
- mortality [34]: 100%
- mortality [35]: 100%
- mortality [36]: 100%

Compound: COc1ccc(C(=O)O)cc1OC [VERATRIC ACID]
- mortality [1]: 100%
- mortality [2]: 80%
- mortality [3]: 50%
- mortality [4]: 50%
- mortality [5]: 50%
- mortality [6]: 10%
- mortality [7]: 10%
- mortality [8]: 60%
- mortality [9]: 80%
- Activity [10]: inactive
- Activity [11]: inactive
- Activity [12]: inactive
- Activity [13]: inactive
- Activity [14]: inactive
- Activity [15]: inactive
- Activity [16]: inactive
- Activity [17]: inactive
- Activity [18]: inactive
- Activity [19]: inactive
- Activity [20]: inactive
- Activity [21]: inactive
- mortality [22]: 20%
- mortality [23]: 40%
- mortality [24]: 10%
- mortality [25]: 30%
- mortality [26]: 50%
- mortality [27]: 90%
- mortality [28]: 60%
- mortality [30]: 100%
- mortality [31]: 50%
- mortality [32]: 80%
- mortality [33]: 80%
- mortality [34]: 50%
- mortality [35]: 100%
- mortality [36]: 100%
